The values that follow come from ChEMBL document CHEMBL1127825, “Synthesis and in vitro evaluation of 9-anilino-3,6-diaminoacridines active against a multidrug-resistant strain of the malaria parasite Plasmodium falciparum” (J Med Chem, 1994).

pIC50: −log10 of the molar value. ≈ marks a conversion by molar mass, not a printed value.

One series deals with Plasmodium falciparum. The series is described as follows: Inhibitory concentration IC50 against Plasmodium falciparum K1 by [3H]hypoxanthine uptake over 24 hr. The format is functional, organism-based. The gist of the method:
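K1 strain of P. falciparum (chloroquine- and pyrimethamine-resistant) in infected erythrocyte suspensions at 0.5% initial parasitemia, exposed to drug for 24 h at 37 °C. Read-out is [3H]hypoxanthine incorporation into parasites. IC50 is the concentration giving 50% inhibition relative to untreated controls.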

For the next series, the system named is Jurkat. The series is described as follows: Concentration required to reduce growth of human jurkat leukemia cells to 50% of control cultures, determined using a 72 hr continuous exposure. The format is functional, cell-based. The method, boiled down:
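Human Jurkat leukemia cells given continuous drug exposure for 72 h, then counted on a hemocytometer. IC50 is the concentration that cuts cell growth to 50% of untreated controls. Values are means of at least two independent determinations, with variation typically ±15%.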

A short description of series [1]: In vitro therapeutic index value is the ratio between IC50 values of [J] and [P]. The format is cell-based. Conditions: human, Jurkat cells; read-out: TI.
The target in series [2] is T1, DNA topoisomerase 2 (Plasmodium falciparum K1) (UniProt P41001).
T1 sequence (whole entry): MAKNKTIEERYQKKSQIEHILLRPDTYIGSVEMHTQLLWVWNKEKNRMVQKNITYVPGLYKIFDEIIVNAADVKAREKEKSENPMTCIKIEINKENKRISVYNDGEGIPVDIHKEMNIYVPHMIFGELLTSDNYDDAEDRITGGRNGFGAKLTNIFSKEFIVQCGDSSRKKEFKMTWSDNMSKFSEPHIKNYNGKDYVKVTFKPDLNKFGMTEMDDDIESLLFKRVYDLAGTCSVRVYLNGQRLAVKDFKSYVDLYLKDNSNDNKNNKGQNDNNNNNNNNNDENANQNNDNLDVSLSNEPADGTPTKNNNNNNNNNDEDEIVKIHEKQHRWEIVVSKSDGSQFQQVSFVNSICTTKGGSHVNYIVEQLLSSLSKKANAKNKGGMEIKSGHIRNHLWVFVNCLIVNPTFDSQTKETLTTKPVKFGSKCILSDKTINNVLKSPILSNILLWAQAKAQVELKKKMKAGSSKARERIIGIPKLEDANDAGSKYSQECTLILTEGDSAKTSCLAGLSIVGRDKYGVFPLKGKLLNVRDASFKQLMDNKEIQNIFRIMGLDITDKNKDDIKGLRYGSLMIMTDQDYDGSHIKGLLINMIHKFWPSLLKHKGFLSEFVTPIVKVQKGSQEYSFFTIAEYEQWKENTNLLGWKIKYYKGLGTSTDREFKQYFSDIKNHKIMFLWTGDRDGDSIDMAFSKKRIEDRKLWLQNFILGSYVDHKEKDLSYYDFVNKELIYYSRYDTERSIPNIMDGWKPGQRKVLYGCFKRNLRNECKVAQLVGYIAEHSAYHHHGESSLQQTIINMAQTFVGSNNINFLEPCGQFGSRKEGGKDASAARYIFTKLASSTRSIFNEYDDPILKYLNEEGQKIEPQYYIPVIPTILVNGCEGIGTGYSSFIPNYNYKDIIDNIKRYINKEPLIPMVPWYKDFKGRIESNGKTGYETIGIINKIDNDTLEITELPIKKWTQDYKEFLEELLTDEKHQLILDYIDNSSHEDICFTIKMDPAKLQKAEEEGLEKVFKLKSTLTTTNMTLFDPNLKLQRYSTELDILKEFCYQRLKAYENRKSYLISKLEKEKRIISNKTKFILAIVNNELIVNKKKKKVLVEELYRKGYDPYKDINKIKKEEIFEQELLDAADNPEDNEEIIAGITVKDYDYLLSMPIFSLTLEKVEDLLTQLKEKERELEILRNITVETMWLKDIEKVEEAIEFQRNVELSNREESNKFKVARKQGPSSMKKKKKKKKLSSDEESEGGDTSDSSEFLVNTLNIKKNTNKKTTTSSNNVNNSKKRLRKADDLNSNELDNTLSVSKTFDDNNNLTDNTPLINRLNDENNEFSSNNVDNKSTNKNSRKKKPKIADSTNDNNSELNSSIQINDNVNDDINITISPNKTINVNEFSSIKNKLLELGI
Put plainly: Minimum inhibitory concentration required to completely inhibit topoisomerase II activity from Plasmodium falciparum was determined using P4 DNA […] assay.

Series [3] concerns the target DNA topoisomerase II (Homo sapiens) (UniProt P11388+Q02880). Put plainly: Minimum inhibitory concentration required to completely inhibit topoisomerase II activity from jurkat human leukemia cells was determined using P4 DNA unknotting assay. The gist of the method:
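Enzyme is a partially purified topoisomerase II extract from midlog Jurkat cells, made by sonication in Tris pH 8/KCl/MgCl2/EGTA buffer with protease inhibitors, then PEG/KCl precipitation. Extract is diluted to a set P4 DNA unknotting activity. Proteinase K method scores unknotting and linearization of phage P4 DNA on 0.7% agarose gels stained with ethidium bromide. MIC is the concentration giving complete inhibition.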

What is called pIC50 is −log10 of the IC50, conventionally taken in molar units. Read a high pIC50 as a small IC50. For the compound `COc1cc(NS(C)(=O)=O)ccc1Nc1c2ccc(N(C)C)cc2nc2cc(N(C)C)ccc12`, the pIC50 in the series with Plasmodium falciparum was 6.40; in the series on Jurkat, more than 6.00. Also, the selectivity ratio in series [1] is less than 2.5.

Turning to `CNc1ccc(Nc2c3ccccc3nc3ccccc23)cc1`, the negative-log IC50 (pIC50) in the series with Plasmodium falciparum was 6.40; with Jurkat, 5.82. The selectivity ratio in series [1] is 3.8.

Turning to `Nc1ccc2c(Nc3ccccc3)c3ccc(N)cc3nc2c1`, the pIC50 is 6.52 with Plasmodium falciparum and 4.82 in the series with Jurkat. The selectivity ratio in series [1] was found to be 50.

As for `Nc1ccc2c(Nc3ccc(CN4CCCCC4)cc3)c3ccc(N)cc3nc2c1`, the pIC50 in the series with Plasmodium falciparum is 6.70; in the series with Jurkat it was less than 4.70. Moreover, the selectivity ratio in series [1] was more than 100.

`CN(C)S(=O)(=O)c1ccc(Nc2c3ccc(N)cc3nc3cc(N)ccc23)cc1`: the figures for the pIC50 with Plasmodium falciparum and in the series with Jurkat were 6.80 and 5.30, respectively. Moreover, the selectivity ratio in series [1] was determined as 31.

In the case of `NC(=O)c1ccc(Nc2c3ccc(N)cc3nc3cc(N)ccc23)cc1`, the negative logarithm of the IC50 (pIC50) is 7.15 in the series on Plasmodium falciparum and less than 4.70 in the series on Jurkat. Moreover, the values for the MIC in series [2] and in series [3] were 6 µM (≈ 2.06 µg/mL) and 20 µM (≈ 6.87 µg/mL), respectively. Also, in series [1], the selectivity ratio was more than 285.

For `Cc1ccc(Nc2c3ccc(N)cc3nc3cc(N)ccc23)cc1`, the negative-log IC50 (pIC50) in the series on Plasmodium falciparum is 6.82; with Jurkat, 5.52. Further, the selectivity ratio in series [1] turned out to be 20.

`Nc1ccc2c(Nc3ccc(S(=O)(=O)N4CCCCC4)cc3)c3ccc(N)cc3nc2c1`: the pIC50 with Plasmodium falciparum was 5.85; in the series on Jurkat, 4.85. In series [1], the selectivity ratio worked out at 10.

As to `COc1cc(NS(C)(=O)=O)ccc1Nc1c2ccccc2nc2cc(N)ccc12`, the negative-log IC50 (pIC50) in the series on Plasmodium falciparum is 6.70; in the series with Jurkat it was more than 6.00. For the same compound, the selectivity ratio in series [1] was less than 5.

Consider `CN(C)c1ccc(Nc2c3ccccc3nc3ccccc23)cc1`, for which the pIC50 in the series with Plasmodium falciparum was 6.33; in the series with Jurkat, more than 6.00. The selectivity ratio in series [1] is less than 2.

With `CN(C)C(=O)c1ccc(Nc2c3ccc(N)cc3nc3cc(N)ccc23)cc1`, the pIC50 in the series with Plasmodium falciparum was 6.22; in the series on Jurkat it was less than 4.70. The selectivity ratio in series [1] is more than 33.

With `NS(=O)(=O)c1ccc(Nc2c3ccc(Cl)cc3nc3cc(Cl)ccc23)cc1`, the pIC50 in the series on Plasmodium falciparum was less than 5.00; in the series with Jurkat it was less than 4.70. For the same compound, the MIC in series [2] is 100 µM (≈ 41.8 µg/mL); in series [3], more than 100 µM.

As for `CNS(=O)(=O)c1ccc(Nc2c3ccc(N)cc3nc3cc(N)ccc23)cc1`, the pIC50 in the series with Plasmodium falciparum was 7.85; in the series with Jurkat it was 5.70. For the same compound, the values for the MIC in series [2] and in series [3] were 25 µM (≈ 9.84 µg/mL) and 20 µM (≈ 7.87 µg/mL), respectively. Also, the selectivity ratio in series [1] came to 143.

Take `COc1cc(N=c2c3ccccc3[nH]c3cc(N)ccc23)ccc1NS(C)(=O)=O`: the negative logarithm of the IC50 (pIC50) with Plasmodium falciparum was 5.57; with Jurkat, more than 6.00. Besides, in series [1], the selectivity ratio was less than 0.4.

Regarding `CN(C)Cc1ccc(Nc2c3ccccc3nc3cc(N)ccc23)cc1`, the values for the pIC50 in the series with Plasmodium falciparum and with Jurkat were 6.60 and 5.60, respectively. In addition, the selectivity ratio in series [1] worked out at 10.

Take `COc1cc(NS(C)(=O)=O)ccc1Nc1c2ccc(N)cc2nc2cc(N)ccc12`: the negative-log IC50 (pIC50) in the series with Plasmodium falciparum is 7.00; in the series on Jurkat, 6.10. The selectivity ratio in series [1] was 8.

With `CCCCCNCc1ccc(Nc2c3ccc(N)cc3nc3cc(N)ccc23)cc1`, the pIC50 is 6.22 in the series with Plasmodium falciparum and 4.80 in the series with Jurkat. The selectivity ratio in series [1] was determined as 27.

Consider `COc1cc(NS(C)(=O)=O)ccc1Nc1c2ccccc2nc2ccccc12` [AMSACRINE], for which the figures for the negative-log IC50 (pIC50) with Plasmodium falciparum and in the series on Jurkat were 6.22 and more than 6.00, respectively. The selectivity ratio in series [1] is less than 1.5.

Turning to `COc1cc(Nc2c3ccccc3nc3ccccc23)ccc1NS(C)(=O)=O` [o-Amsacrine], the results for the pIC50 in the series with Plasmodium falciparum and in the series on Jurkat were 4.59 and 5.00, respectively. In series [1], the selectivity ratio worked out at 0.4.

Consider `CNC(=O)c1ccc(Nc2c3ccc(N)cc3nc3cc(N)ccc23)cc1`, for which the pIC50 is 7.40 with Plasmodium falciparum and less than 4.70 in the series with Jurkat. For the same compound, the selectivity ratio in series [1] was more than 500.

Take `CS(=O)(=O)Nc1ccc(Nc2c3ccccc3nc3ccccc23)cc1`: the negative-log IC50 (pIC50) is 5.52 in the series on Plasmodium falciparum and more than 6.00 in the series with Jurkat. The selectivity ratio in series [1] was less than 0.3.

On to `CS(=O)(=O)Nc1ccc(Nc2c3ccccc3nc3cc(N)ccc23)cc1`, for which the negative logarithm of the IC50 (pIC50) is 5.52 in the series with Plasmodium falciparum and 5.70 in the series with Jurkat. Further, the selectivity ratio in series [1] amounted to 0.7.

On to `CN(C)Cc1ccc(Nc2c3ccccc3nc3ccccc23)cc1`, for which the figures for the pIC50 in the series on Plasmodium falciparum and in the series on Jurkat were 6.82 and 5.12, respectively. Also, the selectivity ratio in series [1] amounted to 50.

In the case of `Nc1ccc2c(=Nc3ccc(S(N)(=O)=O)cc3)c3ccc(N)cc3[nH]c2c1`, the pIC50 is 7.70 in the series with Plasmodium falciparum and 4.70 in the series with Jurkat. The results for the MIC in series [2] and in series [3] were 6 µM (≈ 2.28 µg/mL) and 20 µM (≈ 7.59 µg/mL), respectively. For the same compound, in series [1], the selectivity ratio was determined as 1000.

For `Nc1ccc(Nc2c3ccccc3nc3ccccc23)cc1`, the pIC50 is 5.82 in the series with Plasmodium falciparum and 6.12 in the series on Jurkat. The selectivity ratio in series [1] stood at 0.5.

`COc1cc(Nc2c3ccc(N)cc3nc3cc(N)ccc23)ccc1NS(C)(=O)=O`: the figures for the pIC50 in the series with Plasmodium falciparum and in the series on Jurkat were 6.30 and 5.07, respectively. For the same compound, in series [1], the selectivity ratio was found to be 17.

Consider `COc1ccc(Nc2c3ccc(N)cc3nc3cc(N)ccc23)cc1`, for which the results for the pIC50 in the series on Plasmodium falciparum and with Jurkat were 6.82 and 5.40, respectively. The MIC turned out to be 6 µM (≈ 1.98 µg/mL) in series [2] and 20 µM (≈ 6.61 µg/mL) in series [3]. Moreover, the selectivity ratio in series [1] was found to be 27.

For `CN(C)c1ccc(Nc2c3ccccc3nc3cc(N)ccc23)cc1`, the negative-log IC50 (pIC50) in the series on Plasmodium falciparum is 6.54; with Jurkat it was more than 6.00. Besides, the selectivity ratio in series [1] is less than 3.5.

For the compound `CN(C)c1ccc2c(Nc3ccccc3)c3ccc(N(C)C)cc3nc2c1`, the negative-log IC50 (pIC50) in the series on Plasmodium falciparum was 5.62; in the series with Jurkat, 5.85. Further, the selectivity ratio in series [1] stood at 0.6.

`COc1ccc2c(Nc3ccc(S(N)(=O)=O)cc3)c3ccc(OC)cc3nc2c1`: the results for the pIC50 in the series on Plasmodium falciparum and with Jurkat were less than 5.00 and 5.51, respectively. Moreover, the MIC in series [2] and in series [3] was more than 100 µM throughout. The selectivity ratio in series [1] was less than 3.2.

As to `Nc1ccc(Nc2c3ccccc3nc3cc(N)ccc23)cc1`, the negative logarithm of the IC50 (pIC50) in the series on Plasmodium falciparum is 7.00; with Jurkat it was 6.12. Besides, the selectivity ratio in series [1] stood at 7.5.

`[N-]=[N+]=Nc1ccc2c(Nc3ccc(S(N)(=O)=O)cc3)c3ccc(N=[N+]=[N-])cc3nc2c1`: the negative-log IC50 (pIC50) was 7.52 in the series with Plasmodium falciparum and 5.60 with Jurkat. Further, the selectivity ratio in series [1] amounted to 83.

Take `CNc1ccc(Nc2c3ccc(N)cc3nc3cc(N)ccc23)cc1`: the figures for the pIC50 in the series with Plasmodium falciparum and in the series on Jurkat were 6.80 and 4.94, respectively. The selectivity ratio in series [1] was found to be 72.

`CN(C)Cc1ccc(Nc2c3ccc(Cl)cc3nc3cc(Cl)ccc23)cc1`: the negative-log IC50 (pIC50) is 6.60 in the series on Plasmodium falciparum and 5.30 in the series on Jurkat. In addition, in series [1], the selectivity ratio was determined as 20.

Regarding `CNc1ccc(Nc2c3ccccc3nc3cc(N)ccc23)cc1`, the pIC50 is 6.49 with Plasmodium falciparum and 6.30 in the series with Jurkat. Further, the selectivity ratio in series [1] is 1.6.
